In ChEMBL document CHEMBL1121397, “5-substituted 2-amino-6-phenyl-4(3H)-pyrimidinones. Antiviral- and interferon-inducing agents” (1980):

What was measured:
[1] = test system: Human alphaherpesvirus 1; experiment: Protective index was measured on herpes simplex virus type 1(HSV-1) infected mice, at dose of 200 mg/kg/day; ip; assay type: functional; details: route intraperitoneal
Method in brief: (§1)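 Mice inoculated ip with 5.6 × 10^4 pfu HSV-1. Compound given ip in saline at the stated (mg/kg)/day at -40, -28, -20, -3 and +3 h relative to infection. Protection index = (control mortality − treated mortality)/control mortality; >0.25 counted as active.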

[2] = test system: L929; experiment: Serum interferon response from a single ip administration of 800 mg/kg employing a plaque-reduction assay.(VSV on L929 cells); assay type: functional, Mus musculus; details: route intraperitoneal
Method in brief: (§2)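 Serum interferon measured after one ip dose of 800 mg/kg, titrated by VSV plaque reduction on L929 cells. Peak titre within 24 h scored: +++ ≥2000, ++ ≈500-1000, + ≈50-500, ± ≈10-50 units/mL.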

[3] = test system: Mus musculus; experiment: Tested for in vivo antiviral activity against semliki forest virus in mice after subcutaneous administration; assay type: functional; details: sc
Method in brief: (§3)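 Mice got a single compound dose by the stated route 18 h before a lethal ip Semliki Forest virus challenge, 24 mice per group. ED50 is the minimum dose protecting 50% of mice, calculated by probit analysis of variance, in mg/kg.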

[4] = test system: Mus musculus; experiment: Tested for in vivo antiviral activity against semliki forest virus in mice after peroral administration; assay type: functional; details: po; method in brief: as §3
[5] = test system: Mus musculus; experiment: Tested for in vivo antiviral activity against semliki forest virus in mice after intraperitoneal administration; assay type: functional; details: ip; method in brief: as §3
[6] = test system: Human alphaherpesvirus 1; experiment: Protective index was measured on herpes simplex virus type 1(HSV-1) infected mice, at a dose of 200 mg/kg/day; ip; assay type: functional; details: route intraperitoneal; method in brief: as §1
[7] = test system: L929; experiment: Serum interferon response from a single ip administration of 800 mg/kg employing a plaque-reduction assay.(VSV on L929 cells); range 500-1000; assay type: functional, Mus musculus; details: route intraperitoneal; method in brief: as §2
[8] = test system: Human alphaherpesvirus 1; experiment: Protective index was measured on herpes simplex virus type 1(HSV-1) infected mice, at a dose of 100 mg/kg/day; ip; assay type: functional; details: route intraperitoneal
[9] = test system: Human alphaherpesvirus 1; experiment: Protective index was measured on herpes simplex virus type 1(HSV-1) infected mice. at dose of 100 mg/kg/day; ip; assay type: functional; details: route intraperitoneal
[10] = test system: L929; experiment: Serum interferon response from a single ip administration of 800 mg/kg employing a plaque-reduction assay.(VSV on L929 cells); range 50-500; assay type: functional, Mus musculus; details: route intraperitoneal; method in brief: as §2
[11] = test system: Human alphaherpesvirus 1; experiment: Protective index was measured on herpes simplex virus type 1(HSV-1) infected mice, at dose of 100 mg/kg/day; ip; assay type: functional; details: route intraperitoneal
[12] = test system: Human alphaherpesvirus 1; experiment: Protective index was measured on herpes simplex virus type 1(HSV-1) infected mice. at a dose of 200 mg/kg/day, ip; assay type: functional; details: route intraperitoneal; method in brief: as §1
[13] = test system: Human alphaherpesvirus 1; experiment: Protective index was measured on herpes simplex virus type 1(HSV-1) infected mice at 150 mg/kg/day; assay type: functional; method in brief: as §1

Nc1nc(O)c(Cl)c(-c2ccccc2)n1
Protection index [1]: 0.62
Interferon response [2]: >=2000 ml
ED50 [3]: 105 mg/kg
ED50 [4]: 90 mg/kg
ED50 [5]: 100 mg/kg

CCc1c(O)nc(N)nc1-c1ccccc1
Protection index [6]: 0.57
ED50 [3]: > 400 mg/kg
Interferon response [7]: 1000 mL
ED50 [4]: 280 mg/kg
ED50 [5]: 45 mg/kg

CCCc1c(O)nc(N)nc1-c1ccccc1
Protection index [8]: 0.13
ED50 [5]: > 400 mg/kg

Nc1nc(O)c(I)c(-c2ccccc2)n1
ED50 [3]: 25 mg/kg
Protection index [9]: 0.86
ED50 [4]: > 400 mg/kg
ED50 [5]: 50 mg/kg
Interferon response [10]: 500 mL

CCOCCc1c(O)nc(N)nc1-c1ccccc1
ED50 [3]: > 400 mg/kg
Protection index [8]: 0.15
ED50 [4]: > 400 mg/kg
ED50 [5]: > 800 mg/kg

Cc1c(O)nc(N)nc1-c1ccccc1
Interferon response [2]: >=2000 ml
Protection index [11]: 0.35
ED50 [5]: 185 mg/kg

Cc1nc(N)nc(O)c1I
Protection index [12]: 0.16
Interferon response [7]: 1000 mL
ED50 [5]: 200 mg/kg

C=CCc1c(O)nc(N)nc1-c1ccccc1
Protection index [6]: 0.43
ED50 [3]: > 400 mg/kg
ED50 [4]: > 400 mg/kg
ED50 [5]: 95 mg/kg
Interferon response [10]: 50 mL

C#CCc1c(O)nc(N)nc1-c1ccccc1
ED50 [4]: > 400 mg/kg
ED50 [5]: 130 mg/kg

Cc1nc(N)nc(O)c1Br
Interferon response [2]: 1000 mL
Protection index [13]: 0.4
ED50 [5]: 250 mg/kg

Nc1nc(=O)c(Br)c(-c2ccccc2)[nH]1 [BROPIRIMINE]
Interferon response [2]: >=2000 ml
ED50 [3]: 50 mg/kg
ED50 [4]: 100 mg/kg
ED50 [5]: 100 mg/kg
